Assay results collected from several papers.
Lines come from different studies, so protocols differ.
Target: 5-hydroxytryptamine receptor 2B (HTR2B, Homo sapiens, UniProt P41595)

For `Nc1ncc(-c2nc(N3CCOCC3)nc(N3CCOCC3)n2)c(C(F)F)n1`, the remaining signal was 94.1% (cell-free assay; radioligand; 10 µM).
`c1ccc(C(NCCNC(c2ccccc2)c2ccccc2)c2ccccc2)cc1` gave an inhibition of 79% (ligand displacement; 10 µM).
`COc1cc2c3c(c1OC)-c1cc4c(cc1CC3N(C)CC2)OCO4` (racemic) gave an inhibition of 92.8% (ligand displacement; radioligand; 10 µM).
For `COCc1c(-c2cc3cc(C)cc(OC)c3s2)c2c(N)ncnn2c1CN1CCNC(=O)C1`, the inhibition was 84% (ligand displacement; radioligand; 10 µM).
With `CC(C)N1CCC[C@H]1CNC(=O)c1cn(C2CCCC2)c(=O)c2c1c1ccccc1n2C` the inhibition was 41% (ligand displacement; radioligand; 10 µM).
`Cn1cncc1[C@@](O)(COc1ccc(C#N)cc1-c1ccc(OC(F)(F)F)cc1)c1ccc(C#N)cc1` has an inhibition of 18.6% (ligand displacement; 10 µM).
`COCCN(CCOC)C(=O)[C@@]12C[C@@H]1[C@@H](n1cnc3c(N)nc(Cl)nc31)[C@H](O)[C@@H]2O` gave an inhibition of 36% (ligand displacement; radioligand; 10 µM).
For `CCN(CC)CCCC[C@H](NC(=O)[C@H](CC(C)C)NC(=O)[C@H](C)NC(=O)[C@H](Cc1ccccc1)NC(=O)c1ccc(C(C)(C)C)cc1)C(=O)N[C@@H](CO)C(=O)OC`, the inhibition was 7% (ligand displacement; radioligand; 10 µM).
`CC(Cc1ccccc1)NCCn1cnc2c1c(=O)n(C)c(=O)n2C` (centres unmarked) has an inhibition of 23% (ligand displacement; radioligand; 10 µM).
`CCOc1ccccc1NC(=O)c1ccccc1NS(=O)(=O)C1CC1` has an inhibition of 63% (ligand displacement; radioligand; 10 µM).
With `C[C@H](C(=O)N[C@H]1COc2ccccc2[C@@H]1S(C)(=O)=O)c1ccc(F)cc1` the inhibition was -9% (ligand displacement; 10 µM).
`CCC(N)Cc1cc(OC)c(COC)cc1OC` (centres unmarked) gave an Emax of 43% (G protein activation; agonist; BRET).
The inhibition of `N#CC1(c2ccccn2)CCN(Cc2cc(C(=O)O)c(=O)n3ccccc23)CC1` is reported as 3.23% (ligand displacement; 10 µM).
For `Clc1ccc2c(C3CCN(CCc4c[nH]c5ccccc45)CC3)c[nH]c2c1`, the inhibition was 100% (ligand displacement; radioligand; 10 µM).
